ChEMBL document CHEMBL4118079, “Discovery of novel naphthoquinone derivatives as inhibitors of the tumor cell specific M2 isoform of pyruvate kinase” (Eur J Med Chem, 2017)

Columns and labels:
[1] = molecular target: T1, Pyruvate kinase PKM (Homo sapiens, UniProt P14618); assay: Inhibition of recombinant human N-terminal His-tagged PKM2 expressed in Escherichia coli BL21 preincubated for 15 mins followed by PEP/NADH addition measured at 30 secs interval for 3 to 6 mins by fluorescent PK-LDH assay
Outline: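 Human PKM2 with an N-terminal His tag, expressed in E. coli BL21 and Ni-agarose purified. Enzyme and compound preincubated 15 min in 50 mM Tris–HCl pH 7.5, 10 mM KCl, 5 mM MgCl2. NADH fluorescence read kinetically every 30 s for 3–6 min. IC50.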

[2] = tested on: NCI-H1299; assay: Antiproliferative activity against human NCI-H1299 cells after 48 hrs by MTS assay; format: functional, cell-based; details: NCI-H1299, 48 h
Outline: (§1)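 Cells kept in RPMI 1640 with 9% FBS at 37°C, 5% CO2. 5000 cells/well seeded, left 12 h, then exposed to a range of compound concentrations or DMSO (negative control) for 48 h. MTS added, 3 h at 37°C, absorbance read at 490 nm. IC50 ± SD.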

[3] = tested on: HeLa; assay: Antiproliferative activity against human HeLa cells after 48 hrs by MTS assay; format: functional, cell-based; outline: as §1
[4] = tested on: HCT-116; assay: Antiproliferative activity against human HCT116 cells after 48 hrs by MTS assay; format: functional, cell-based; details: HCT-116, 48 h; outline: as §1
[5] = Selectivity index, ratio of IC50 for human BEAS2B cells to IC50 for human NCI-H1299 cells; format: toxicity; details: BEAS2B cells and NCI-H1299 cells, read-out: Ratio IC50
[6] = tested on: BEAS-2B; assay: Cytotoxicity against human BEAS2B cells assessed as reduction in cell viability after 48 hrs by MTS assay; format: cell-based; outline: as §1
[7] = species: Homo sapiens; assay: Selectivity ratio of IC50 for recombinant human N-terminal His-tagged PKM1 expressed in Escherichia coli BL21 to IC50 for recombinant human N-terminal His-tagged PKM2 expressed in Escherichia coli BL21
[8] = species: Homo sapiens; assay: Selectivity ratio of IC50 for recombinant human N-terminal His-tagged PKL expressed in Escherichia coli to IC50 for recombinant human N-terminal His-tagged PKM2 expressed in Escherichia coli BL21
[9] = molecular target: Pyruvate kinase PKLR (Homo sapiens, UniProt P30613); assay: Inhibition of recombinant human N-terminal His-tagged PKL expressed in Escherichia coli preincubated for 15 mins followed by PEP/NADH addition measured at 30 secs interval for 3 to 6 mins by fluorescent PK-LDH assay
Pyruvate kinase PKLR, sequence (P30613 whole entry): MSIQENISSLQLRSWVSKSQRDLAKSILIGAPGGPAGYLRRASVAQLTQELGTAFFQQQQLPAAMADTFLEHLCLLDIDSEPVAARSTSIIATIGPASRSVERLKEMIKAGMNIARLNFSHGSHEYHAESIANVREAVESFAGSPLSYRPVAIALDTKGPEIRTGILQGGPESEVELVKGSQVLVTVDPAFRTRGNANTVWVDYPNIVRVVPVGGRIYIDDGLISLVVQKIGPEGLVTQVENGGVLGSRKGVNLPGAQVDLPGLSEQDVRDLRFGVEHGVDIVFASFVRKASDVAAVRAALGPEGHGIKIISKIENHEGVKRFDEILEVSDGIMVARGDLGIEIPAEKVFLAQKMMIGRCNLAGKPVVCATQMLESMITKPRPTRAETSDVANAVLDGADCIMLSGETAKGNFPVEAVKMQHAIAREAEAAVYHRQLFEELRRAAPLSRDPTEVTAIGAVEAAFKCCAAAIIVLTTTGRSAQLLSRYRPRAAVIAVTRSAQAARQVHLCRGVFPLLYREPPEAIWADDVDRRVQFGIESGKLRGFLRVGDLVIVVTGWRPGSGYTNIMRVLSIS

[10] = molecular target: T1, Pyruvate kinase PKM; assay: Inhibition of recombinant human N-terminal His-tagged PKM1 expressed in Escherichia coli BL21 preincubated for 15 mins followed by PEP/NADH addition measured at 30 secs interval for 3 to 6 mins by fluorescent PK-LDH assay
Outline: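 Human PKM1 with an N-terminal His tag, expressed in E. coli BL21 and Ni-agarose purified. Activity measured by PK–LDH coupling, with pyruvate formation tracked as NADH depletion by fluorescence in kinetic mode. IC50.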
Target sequence in this assay (P14618 whole entry): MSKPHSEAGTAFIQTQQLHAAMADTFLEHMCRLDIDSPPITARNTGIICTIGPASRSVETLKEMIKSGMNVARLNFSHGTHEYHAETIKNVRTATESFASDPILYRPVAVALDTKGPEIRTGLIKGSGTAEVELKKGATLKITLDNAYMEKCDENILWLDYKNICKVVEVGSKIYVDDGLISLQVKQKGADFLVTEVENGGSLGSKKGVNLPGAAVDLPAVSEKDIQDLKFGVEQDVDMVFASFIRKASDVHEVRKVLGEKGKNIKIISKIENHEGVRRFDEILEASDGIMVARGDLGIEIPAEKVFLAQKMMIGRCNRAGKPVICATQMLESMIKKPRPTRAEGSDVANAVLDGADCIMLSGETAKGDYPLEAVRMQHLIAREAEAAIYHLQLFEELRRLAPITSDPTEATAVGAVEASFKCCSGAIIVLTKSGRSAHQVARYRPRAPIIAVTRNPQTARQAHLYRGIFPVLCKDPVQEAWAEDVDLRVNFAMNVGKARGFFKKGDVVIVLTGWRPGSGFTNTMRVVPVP

[11] = tested on: HCT-116; assay: Antiproliferative activity against human HCT116 cells assessed as cell viability at 0.156 uM after 48 hrs by MTS assay relative to control; format: functional; details: HCT-116, 48 h, read-out: Activity
[12] = tested on: HeLa; assay: Antiproliferative activity against human HeLa cells assessed as cell viability at 0.625 uM after 48 hrs by MTS assay relative to control; format: functional; details: read-out: Activity
[13] = tested on: HeLa; assay: Antiproliferative activity against human HeLa cells assessed as cell viability at 0.078 uM after 48 hrs by MTS assay relative to control; format: functional; details: read-out: Activity
[14] = tested on: HCT-116; assay: Antiproliferative activity against human HCT116 cells assessed as cell viability at 0.625 uM after 48 hrs by MTS assay relative to control; format: functional; details: HCT-116, 48 h, read-out: Activity
[15] = tested on: HCT-116; assay: Antiproliferative activity against human HCT116 cells assessed as cell viability at 0.078 uM after 48 hrs by MTS assay relative to control; format: functional; details: HCT-116, 48 h, read-out: Activity
[16] = tested on: HCT-116; assay: Antiproliferative activity against human HCT116 cells assessed as cell viability at 0.313 uM after 48 hrs by MTS assay relative to control; format: functional; details: HCT-116, 48 h, read-out: Activity
[17] = tested on: HeLa; assay: Antiproliferative activity against human HeLa cells assessed as cell viability at 0.156 uM after 48 hrs by MTS assay relative to control; format: functional; details: read-out: Activity
[18] = tested on: HeLa; assay: Antiproliferative activity against human HeLa cells assessed as cell viability at 0.313 uM after 48 hrs by MTS assay relative to control; format: functional; details: read-out: Activity
[19] = tested on: NCI-H1299; assay: Antiproliferative activity against human NCI-H1299 cells after 48 hrs in presence of PKM2 activator FBP by MTS assay; format: functional, cell-based; details: NCI-H1299, 48 h
Outline: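 H1299 cells in RPMI 1640 with 9% FBS at 37°C, 5% CO2. 5000 cells/well, 12 h attachment, then 48 h treatment at graded concentrations with FBP (100 µM) added. MTS read-out (3 h, 37°C, A490). IC50 ± SD.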

Structure (SMILES)	IC50 [1] [µM]	IC50 [2] [µM]	IC50 [3] [µM]	IC50 [4] [µM]	further results
CC1=C(CSC(=S)NCc2ccncc2)C(=O)c2ccccc2C1=O	> 20	0.67	0.5	0.59	
O=C1C=C(CSC(=S)N2CCCCC2)C(=O)c2ccccc21	1.74	2.06	0.92	2.37	selectivity ratio [5]: 9.4; IC50 [6]: 19.3 µM
CC1=C(CSC(=S)NCc2ccccc2)C(=O)c2ccccc2C1=O	2.21	4.84	1.3	1.72	
CCN(CC)CCNC(=S)SCC1=C(C)C(=O)c2ccccc2C1=O	> 20	3.97	5.78	3.37	
CC1=C(CSC(=S)NCc2ccccn2)C(=O)c2ccccc2C1=O	> 20	4.49	6.77	5.42	
CC(=O)N1CCN(C(=S)SC2=C(C)C(=O)c3ccccc3C2=O)CC1	> 20	6.61	10.6	4.95	
CCCN(CCC)C(=S)SCc1cc(OC)c2ccccc2c1OC	15.7	> 20	> 20	> 20	
CC1=C(CSC(=S)N2CCN(C(C)C)CC2)C(=O)c2ccccc2C1=O	> 20	4.06	2.19	1.97	
C=CCN(CC=C)C(=S)SCC1=C(C)C(=O)c2ccccc2C1=O	14.1	3.2	1.16	2.17	
O=C1C=C(CSC(=S)N2CCN(c3ccccc3)CC2)C(=O)c2ccccc21	1.4	8.71	> 20	> 20	Ratio IC50 [7]: 4.5; Ratio IC50 [8]: 2.7; inhibition [1]: Dose-dependent effect; IC50 [9]: 3.8 µM; IC50 [10]: 6.26 µM
CCN(CC)C(=S)SCC1=CC(=O)c2ccccc2C1=O	2.58	1.9	0.51	1.82	
CC(C)=CC[C@@H](O)C1=CC(=O)c2c(O)ccc(O)c2C1=O [SHIKONIN]		1.88	2.45	1.84	Ratio IC50 [7]: 1.5; Ratio IC50 [8]: 4.5; selectivity ratio [5]: 2.9; IC50 [6]: 5.36 µM
CC1=C(CSC(=S)NCc2cccnc2)C(=O)c2ccccc2C1=O	> 20	1.08	0.38	0.18	
CCCCN(CCCC)C(=S)SCC1=C(C)C(=O)c2ccccc2C1=O	4.57	6.41	18.5	10.9	
CC1=C(SC(=S)N2CCOCC2)C(=O)c2ccccc2C1=O	8.5	3.27	2.14	2.28	
CC(=O)N1CCN(C(=S)SCC2=C(C)C(=O)c3ccccc3C2=O)CC1	> 20	4.68	3.52	2.08	
O=C1C=C(CSC(=S)N2CCOCC2)C(=O)c2ccccc21	4.23	5.69	2.39	3.68	
CCCN(CCC)C(=S)SC1=C(C)C(=O)c2ccccc2C1=O	9.98	15.6	> 20	4.3	
CC1=C(CSC(=S)N2CC(C)OC(C)C2)C(=O)c2ccccc2C1=O (configuration not stated)	11.7	1.47	0.87	1.1	
CC1=C(CSC(=S)N(CCO)CCO)C(=O)c2ccccc2C1=O	> 20	1.95	4.8	2.23	

Continued, in another order:

IC50 [1] [µM]	IC50 [2] [µM]	IC50 [3] [µM]	IC50 [4] [µM]	Structure (SMILES)	further results
4.93	10.2	1.29	3.55	CC1=C(SC(=S)N2CCCCC2)C(=O)c2ccccc2C1=O	
> 20	5.39	8.36	4.59	CNC(=S)SCC1=C(C)C(=O)c2ccccc2C1=O	
19.7	1.64	0.88	1.46	CC1=C(CSC(=S)N2CCCC2)C(=O)c2ccccc2C1=O	
5.08	11.3	13.6	10.6	CC1=C(CSC(=S)N(C)C2CCCCC2)C(=O)c2ccccc2C1=O	
6.79	4.23	12.1	6	CCCN(CCC)C(=S)SCC1=C(C)C(=O)c2ccccc2C1=O	
5.89	1.19	0.32	0.89	CC1=C(CSC(=S)N2CCSCC2)C(=O)c2ccccc2C1=O	selectivity ratio [5]: 8.6; IC50 [6]: 10.5 µM
> 20	> 20	3.92	2	CC1=C(CSC(=S)NN2CCN(C)CC2)C(=O)c2ccccc2C1=O	
15.2	1.23	0.95	0.8	CC1=C(CSC(=S)N2CCOCC2)C(=O)c2ccccc2C1=O	
	1.56	0.29	0.18	CC1=C(CSC(=S)N2CCCCC2)C(=O)c2ccccc2C1=O	Ratio IC50 [7]: 5.7; Ratio IC50 [8]: 2.8; inhibition [1]: Dose-dependent effect; selectivity ratio [5]: 11.8; viability at 0.156 µM [11]: 62.3%; IC50 [9]: 8.2 µM; viability at 0.625 µM [12]: 4.8%; viability at 0.078 µM [13]: 99%; viability at 0.625 µM [14]: 6.9%; viability at 0.078 µM [15]: 92.5%; IC50 [6]: 18.5 µM; IC50 [10]: 16.7 µM; viability at 0.313 µM [16]: 20.7%; viability at 0.156 µM [17]: 95.8%; viability at 0.313 µM [18]: 21.1%; IC50 [19]: 2.01 µM
8.78	0.89	0.39	0.41	CCN(CC)C(=S)SCC1=C(C)C(=O)c2ccccc2C1=O	selectivity ratio [5]: 17; IC50 [6]: 15.1 µM; IC50 [19]: 1.58 µM
> 20	4.37	10.4	7.36	CC1=C(CSC(=S)NN2CCCCC2)C(=O)c2ccccc2C1=O	
5.28	3.28	1.96	1.75	CC1=C(CSC(=S)N2CCSC2)C(=O)c2ccccc2C1=O	
14.2	2.44	1.57	2.84	CC1=C(CSC(=S)N2CCN(C)CC2)C(=O)c2ccccc2C1=O	
